Measurements from PMC3065024 (Nuclear medicine and biology, 2011).
One block for each compound: values may come before it.

Legend:
[1] = system: LAT2; details: cited from earlier work
[2] = system: 9L glioma cells; experiment: Uptake mechanism; format: cell-based; details: 30 min incubation
In short: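 The plating, washing, lysis and counting of 9L cells were as in the uptake assay. The radiotracer in PBS was co-incubated with MeAIB, L-Ala, L-Ser, BCH, D-Met or NEM at 0.5, 1 or 5 mM. For sodium dependence, PBS was replaced by Na+-free buffer (143 mM choline chloride, 2.68 mM KCl, 1.47 mM KH2PO4). Incubation was 30 min at 37 °C. Values are normalised to uninhibited uptake in PBS, n = 3.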

[3] = system: 9L glioma cells; experiment: In vitro cell uptake studies in 9L cells; format: cell-based; details: time course up to 2 h
In short: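 9L gliosarcoma cells were grown in DMEM with 10% FBS and 1% penicillin/streptomycin at 37 °C, 5% CO2. They were seeded at 2.0 × 10^5 cells/well 24 h ahead and rinsed with warm PBS containing Ca2+/Mg2+. Radiotracer in PBS (~500,000 cpm/mL/well) was applied for 5, 30, 60 or 120 min at 37 °C. Cells were washed in ice-cold Ca/Mg-free PBS, lysed in 1 M NaOH and gamma-counted. Uptake is %ID/100 μg Lowry protein, in triplicate.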

[4] = system: 9L xenograft; experiment: In vivo biodistribution in Fisher rats with 9L glioma tumors; details: for Tumor uptake: 9L tumor, n = 5; for Tumor uptake / Blood uptake / Bone uptake / Brain uptake / Heart uptake / Kidney uptake / Liver uptake / Lung uptake / Muscle uptake / Pancreas uptake / Skin uptake / Spleen uptake: mean ± SD; for Blood uptake / Bone uptake / Brain uptake / Heart uptake / Kidney uptake / Liver uptake / Lung uptake / Muscle uptake / Pancreas uptake / Skin uptake / Spleen uptake: six rats
[5] = system: 9L tumor; experiment: Small animal imaging with a microPET in 9L tumor bearing rats; format: in vivo, F344 rats; details: after intravenous injection, dynamic PET scan
In short: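 Rats bearing 9L xenografts were anaesthetised with 1–2% isoflurane and given 30–37 MBq (0.8–1 mCi) of radiotracer via the lateral tail vein. Dynamic small-animal PET acquisition started at injection and ran 2 h (5 min frames, 0.5 mm3 voxels), with a heating pad for body temperature. Region-of-interest analysis gave tissue time-activity curves.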

[6] = 30 min after single intravenous injection
[7] = 60 min after single intravenous injection

Compound: N[C@@H](Cc1ccc(OCC[18F])cc1)C(=O)O [FET, O-(2-[^18F]fluoroethyl)-L-tyrosine]
- Transport subtype selectivity [1]: selectively transported via LAT2

- Tumor uptake [4, 6]: 0.82 ± 0.06 % ID/g
- Tumor uptake [4, 7]: 0.90 ± 0.20 % ID/g
- Tumor to blood ratio ([4]; 30 min after injection): 1.12
- Tumor/Brain ratio ([4]; 30 min after injection): 1.55
- Tumor/Muscle ratio ([4]; 30 min after injection): 1.41
- Blood uptake [4, 6]: 0.73 ± 0.08 % ID/g
- Bone uptake [4, 6]: 0.41 ± 0.03 % ID/g
- Brain uptake [4, 6]: 0.53 ± 0.03 % ID/g
- Heart uptake [4, 6]: 0.70 ± 0.07 % ID/g
- Kidney uptake [4, 6]: 0.72 ± 0.05 % ID/g
- Liver uptake [4, 6]: 0.71 ± 0.07 % ID/g
- Lung uptake [4, 6]: 0.68 ± 0.08 % ID/g
- Muscle uptake [4, 6]: 0.58 ± 0.05 % ID/g
- Pancreas uptake [4, 6]: 2.66 ± 0.20 % ID/g
- Skin uptake [4, 6]: 0.57 ± 0.07 % ID/g
- Spleen uptake [4, 6]: 0.75 ± 0.06 % ID/g
- Tumor to blood ratio ([4]; 60 min after injection): 1.38
- Tumor/Brain ratio ([4]; 60 min after injection): 1.73
- Tumor/Muscle ratio (tumor to background) ([4]; 60 min after injection): 1.45
- Blood uptake [4, 7]: 0.65 ± 0.05 % ID/g
- Bone uptake [4, 7]: 0.41 ± 0.04 % ID/g
- Brain uptake [4, 7]: 0.52 ± 0.05 % ID/g
- Heart uptake [4, 7]: 0.63 ± 0.05 % ID/g
- Kidney uptake [4, 7]: 0.63 ± 0.05 % ID/g
- Liver uptake [4, 7]: 0.63 ± 0.05 % ID/g
- Lung uptake [4, 7]: 0.61 ± 0.05 % ID/g
- Muscle uptake [4, 7]: 0.62 ± 0.05 % ID/g
- Pancreas uptake [4, 7]: 2.45 ± 0.27 % ID/g
- Skin uptake [4, 7]: 0.60 ± 0.09 % ID/g
- Spleen uptake [4, 7]: 0.69 ± 0.05 % ID/g
- In vivo metabolic stability (from bone uptake) ([4]; bone uptake not significant at 30 and 60 min): metabolically stable
Compound: N[C@@H](Cc1ccc(CC[18F])cc1)C(=O)O [FEP, p-(2-[^18F]fluoroethyl)-L-phenylalanine]
- Inhibition of uptake by BCH ([2]; 5 mM BCH (system L inhibitor), normalized to uptake in PBS): more than 98%
- Inhibition of uptake by D-Met ([2]; D-Met (LAT1 specific inhibitor)): very similar effect as BCH
- Inhibition of uptake by MeAIB ([2]; MeAIB (system A inhibitor) 0.5 to 5 mM): no inhibition
- Sodium dependence of uptake ([2]; Na+ replaced with choline vs PBS): sodium independent
- Maximum uptake relative to FET [3]: about 1.4 fold
- Time for radioactivity in heart and muscle to reach a plateau [5]: 20 min
